From ChEMBL document CHEMBL4190303, “Chemical Constituents of Propolis from Vietnamese Trigona minor and Their Antiausterity Activity against the PANC-1 Human Pancreatic Cancer Cell Line” (2017)
Activity calls are given as the source filed them. The calls are words filed in the database; no cut-off is given here.

What follows are molecules tested on PANC-1 (assay: Antiausteritic activity against human PANC1 cells in nutrient-deprived medium assessed as decrease in cell viability measured after 24 hrs by WST-8 assay).
Type: functional

**Q.** CC(=O)OC/C(=C\CC[C@@H](C)[C@H]1CC[C@@]2(C)[C@@H]3CC[C@H]4C(C)(C)C(=O)CC[C@@]45C[C@@]35CC[C@]12C)C(=O)O was tested. Which PC50 did it give?
**A.** 77.5 µM

**Q.** With CC(=O)/C=C/C[C@@H](C)[C@H]1CC[C@@]2(C)[C@@H]3CC[C@H]4C(C)(C)[C@@H](O)CC[C@@]45C[C@@]35CC[C@]12C as the molecule, how does the PC50 read?
**A.** 16.4 µM

**Q.** For C[C@H](CC/C=C(\CO)C(=O)O)[C@H]1CC[C@@]2(C)[C@@H]3CC[C@H]4C(C)(C)[C@@H](O)CC[C@@]45C[C@@]35CC[C@]12C, which PC50 is on record?
**A.** 47.6 µM

**Q.** CC(C)=CCC[C@@H](C)[C@H]1CC[C@@]2(C)[C@@H]3CC[C@H]4C(C)(C)C(=O)CC[C@@]45C[C@@]35CC[C@]12C [CYCLOARTENONE] was tested. Which PC50 did it give?
**A.** >100 µM

**Q.** With C/C(=C\C(O)C[C@@H](C)[C@H]1CC[C@@]2(C)[C@@H]3CC[C@H]4C(C)(C)[C@H](O)CC[C@@]45C[C@@]35CC[C@]12C)C(=O)O (stereo in doubt; 4) as the molecule, how does the PC50 read?
**A.** 16.1 µM

**Q.** Which PC50 does the source give for C/C(=C\CC[C@@H](C)[C@H]1CC[C@@]2(C)[C@@H]3CC[C@H]4C(C)(C)C(=O)CC[C@@]45C[C@@]35CC[C@]12C)C(=O)O [MANGIFERONIC ACID] here?
**A.** >100 µM

**Q.** C/C(=C\C(O)C[C@@H](C)[C@H]1CC[C@@]2(C)[C@@H]3CC[C@H]4C(C)(C)[C@H](O)CC[C@@]45C[C@@]35CC[C@]12C)C(=O)O (stereo in doubt; 5) [listing 1 of 2 here] was tested. Which PC50 did it give?
**A.** 4.3 µM

**Q.** COc1cc(C[C@H]2C(=O)OC[C@@H]2Cc2ccc(OC)c(OC)c2)ccc1O [ARCTIGENIN] was tested. Which PC50 did it give?
**A.** 0.8 µM

**Q.** For CC(C)=CCC[C@@H](C)[C@H]1CC[C@@]2(C)C3=C(CC[C@]12C)[C@@]1(C)CC[C@H](O)C(C)(C)[C@@H]1CC3 [LANOSTEROL], which PC50 is on record?
**A.** 68.7 µM

**Q.** For CC(=O)OC/C(=C\CC[C@@H](C)[C@H]1CC[C@@]2(C)[C@@H]3CC[C@H]4C(C)(C)[C@@H](O)CC[C@@]45C[C@@]35CC[C@]12C)C(=O)O, which PC50 is on record?
**A.** 22.6 µM

**Q.** For C[C@H](CC/C=C(\CO)C(=O)O)[C@H]1CC[C@@]2(C)[C@@H]3CC[C@H]4C(C)(C)[C@H](O)CC[C@@]45C[C@@]35CC[C@]12C, which PC50 is on record?
**A.** 3.7 µM

**Q.** For C[C@H](CC/C=C(\CO)C(=O)O)[C@H]1CC[C@@]2(C)[C@@H]3CC[C@H]4C(C)(C)C(=O)CC[C@@]45C[C@@]35CC[C@]12C, which PC50 is on record?
**A.** 93.8 µM

**Q.** With C/C(=C\CC[C@@H](C)[C@H]1CC[C@@]2(C)[C@@H]3CC[C@H]4C(C)(C)[C@@H](O)CC[C@@]45C[C@@]35CC[C@]12C)C(=O)O [MANGIFEROLIC ACID] as the molecule, how does the PC50 read?
**A.** >100 µM

**Q.** C/C(=C\C(O)C[C@@H](C)[C@H]1CC[C@@]2(C)[C@@H]3CC[C@H]4C(C)(C)[C@@H](O)CC[C@@]45C[C@@]35CC[C@]12C)C(=O)O (some centres undefined) was tested. Which PC50 did it give?
**A.** 64.4 µM

**Q.** C/C(=C\C(O)C[C@@H](C)[C@H]1CC[C@@]2(C)[C@@H]3CC[C@H]4C(C)(C)C(=O)CC[C@@]45C[C@@]35CC[C@]12C)C(=O)O (some centres undefined) was tested. Which PC50 did it give?
**A.** 16.8 µM

**Q.** For CC(=O)O[C@H]1C(=O)[C@@]2(C)[C@H]([C@H](OC(=O)c3ccccc3)[C@]3(O)C[C@H](OC(=O)[C@H](O)[C@@H](NC(=O)c4ccccc4)c4ccccc4)C(C)=C1C3(C)C)[C@]1(OC(C)=O)CO[C@@H]1C[C@@H]2O [PACLITAXEL], which PC50 is on record?
**A.** >100 µM

**Q.** Which PC50 does the source give for COC(=O)OC/C(=C\CC[C@@H](C)[C@H]1CC[C@@]2(C)[C@@H]3CC[C@H]4C(C)(C)C(=O)CC[C@@]45C[C@@]35CC[C@]12C)C(=O)O here?
**A.** 32.9 µM

Each molecule was assayed on PANC-1 (assay: Antiausteritic activity against human PANC1 cells in nutrient-deprived medium assessed as changes in cell morphology at 5 uM after 24 hrs by ethidium bromide/acridine orange staining based phase contrast microscopy).
Type: functional
In short: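 PANC-1 seeded in 60 mm dishes (1 × 10^6), grown 24 h in DMEM at 37 °C, 5% CO2, washed twice with PBS, then switched to NDM with or without compound. After 24 h, EB/AO reagent added for 5 min. Imaged at 40× in fluorescence and phase-contrast modes. AO marks live cells green, EB marks dead cells red.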

**Q.** How did the Activity turn out when C/C(=C\C(O)C[C@@H](C)[C@H]1CC[C@@]2(C)[C@@H]3CC[C@H]4C(C)(C)[C@H](O)CC[C@@]45C[C@@]35CC[C@]12C)C(=O)O (stereo in doubt; 5) [listing 2 of 2 here] was run?
**A.** Active

Each molecule was assayed on PANC-1 (assay: Inhibition of colony formation in human PANC1 cells after 10 days by crystal violet staining based assay).
Type: functional, cell-based
In short: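 500 cells/well plated in DMEM and allowed to attach for 24 h at 37 °C, 5% CO2. Treated at 12.5, 25 and 50 μM in DMEM and grown for 10 days. Cells washed with PBS, fixed in 4% formaldehyde, stained with crystal violet for 10 min. Three independent repeats.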

**Q.** With C/C(=C\C(O)C[C@@H](C)[C@H]1CC[C@@]2(C)[C@@H]3CC[C@H]4C(C)(C)[C@H](O)CC[C@@]45C[C@@]35CC[C@]12C)C(=O)O (stereo in doubt; 5) [listing 2 of 2 here] as the molecule, how does the inhibition read?
**A.** Dose-dependent effect
